Reference: ChEMBL document CHEMBL1134386, “Cardioselective K(ATP) channel blockers derived from a new series of m-anisamidoethylbenzenesulfonylthioureas” (J Med Chem, 2001)

Experiments:
Type in all cases: functional, cell-based
[1] = molecular target: T1, Sulfonylurea receptor 1, Kir6.2 (Homo sapiens) (UniProt Q14654+Q09428); experiment: Antiarrhythmic effect in hSUR1/hKir6.2 (pancreatic KATP channel) transfected in CHO cells at a dose of 0.1 uM; conditions: at 0.1 µM
Summary of the method: (§1)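 CHO cells stably expressing SUR1/Kir6.2, seeded the day before and washed three times in PBS. Loaded with voltage dye DiBAC4(3), added as a 10 µM solution, with diazoxide, added as a 400 µM solution, both in PBS; 30 min at 37 °C. Compound added after 4 min of baseline. Fluorescence read with 488 nm excitation every 20 s for 20 min. Mean of at least four experiments.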

[2] = molecular target: T1, Sulfonylurea receptor 1, Kir6.2 (Homo sapiens); experiment: Antiarrhythmic effect in hSUR1/hKir6.2 (pancreatic KATP channel) transfected in CHO cells at a dose of 1 uM; conditions: at 1 µM; summary of the method: as §1
[3] = molecular target: T1, Sulfonylurea receptor 1, Kir6.2 (Homo sapiens); experiment: Antiarrhythmic effect in hSUR1/hKir6.2 (pancreatic KATP channel) transfected in CHO cells at a dose of 10 uM; conditions: at 10 µM; summary of the method: as §1
[4] = molecular target: T1, Sulfonylurea receptor 1, Kir6.2 (Homo sapiens); experiment: Antiarrhythmic effect in hSUR1/hKir6.2 (pancreatic KATP channel) transfected in CHO cells at 1 nM
Summary of the method: (§2)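 CHO cells stably expressing SUR1/Kir6.2, seeded the day before and washed three times with PBS. Loaded with DiBAC4(3) plus diazoxide in PBS for 30 min at 37 °C. Membrane-potential fluorescence read with 488 nm excitation; compound added at 4 min, then readings every 20 s for 20 min. Mean of at least four experiments.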

[5] = molecular target: T1, Sulfonylurea receptor 1, Kir6.2 (Homo sapiens); experiment: Antiarrhythmic effect in hSUR1/hKir6.2 (pancreatic KATP channel) transfected in CHO cells at 3 nM; summary of the method: as §2

Structure (SMILES) | inhibition [1] [%] | inhibition [2] [%] | inhibition [3] [%] | inhibition [4] [%] | inhibition [5] [%]
CN/C(S)=N/S(=O)(=O)c1cc(CCNC(=O)c2cc(Cl)ccc2OC)ccc1C(C)C | 12 | 29.3 | 92.4 | – | –
CCCc1ccc(CCNC(=O)c2cc(Cl)ccc2OC)cc1S(=O)(=O)/N=C(\S)NC | 2.3 | 41.5 | 97.1 | – | –
CN/C(S)=N/S(=O)(=O)c1cc(CCNC(=O)c2cc(Cl)ccc2OC)ccc1C | 1.9 | 21 | 74.8 | – | –
COc1ccc(Cl)cc1C(=O)NCCc1ccc(OC)c(S(=O)(=O)/N=C(\S)NC2CCCCC2)c1 | 20.5 | 87.6 | 122 | – | –
CN/C(S)=N/S(=O)(=O)c1cc(CCNC(=O)c2cc(Cl)ccc2OC)ccc1-c1ccccc1 | 9.4 | 33 | 67.7 | – | –
CN/C(S)=N/S(=O)(=O)c1cc(CCNC(=O)c2cc(Cl)ccc2OC)ccc1OCCOCCOC | 1 | 45.5 | 96.4 | – | –
CN/C(S)=N/S(=O)(=O)c1cc(CCNC(=O)c2cc(Cl)ccc2OC)ccc1SC | -2.1 | 15.2 | 81.4 | – | –
C=CCOc1ccc(CCNC(=O)c2cc(Cl)ccc2OC)cc1S(=O)(=O)/N=C(\S)NC | 1.7 | 31.8 | 94 | – | –
CN/C(S)=N/S(=O)(=O)c1cc(CCNC(=O)c2cc(Cl)ccc2OC)c(C)c(C)c1OC | 0.8 | 6.1 | 64.9 | – | –
CN/C(S)=N/S(=O)(=O)c1cc(CCNC(=O)c2cc(Cl)ccc2OC)ccc1[S+](C)[O-] (stereo not given) | 1.9 | 2.4 | 17.6 | – | –
CN/C(S)=N/S(=O)(=O)c1cc2c(cc1OC)OCCC2CNC(=O)c1cc(Cl)ccc1OC (single isomer, unassigned; (+)) | -3.9 | 3.6 | 70.7 | – | –
CCOc1ccc(CCNC(=O)c2cc(Cl)ccc2OC)cc1S(=O)(=O)/N=C(\S)NC | -2.7 | 16.3 | 75.4 | – | –
CN/C(S)=N/S(=O)(=O)c1cc(CCNC(=O)c2cc(Cl)ccc2OC)ccc1Cl | 2.3 | 2.8 | 40.1 | – | –
CN/C(S)=N/S(=O)(=O)c1cccc(CCNC(=O)c2cc(Cl)ccc2OC)c1 | -4.1 | 1.9 | 52.7 | – | –
CN/C(S)=N/S(=O)(=O)c1cc(CCNC(=O)c2cc(Cl)ccc2OC)ccc1S(C)(=O)=O | 1.8 | 1.1 | 16.4 | – | –
CN/C(S)=N/S(=O)(=O)c1cc(CCNC(=O)c2cc(Cl)ccc2OC)ccc1N1CCOCC1 | -1.6 | 26.7 | 89.1 | – | –
CNC(=O)NS(=O)(=O)c1cc(CCNC(=O)c2cc(Cl)ccc2OC)c(OC)cc1OC | -0.6 | 2.8 | 13.5 | – | –
CN/C(S)=N/S(=O)(=O)c1cc(CCNC(=O)c2cc(Cl)ccc2OC)ccc1I | 1.7 | 19.2 | 89.2 | – | –
CN/C(S)=N/S(=O)(=O)c1cc(CCNC(=O)c2cc(Cl)ccc2OC)ccc1-c1ccccn1 | 6.6 | 24.4 | 91.4 | – | –
CN/C(S)=N/S(=O)(=O)c1cc(CCNC(=O)c2cc(Cl)ccc2OC)cc(OC)c1OC | -3.8 | -2.12 | -2.34 | – | –
CN/C(S)=N/S(=O)(=O)c1cc2c(cc1OC)OCCC2CNC(=O)c1cc(Cl)ccc1OC (single isomer, unassigned; (-)) | 6.8 | 63 | 75.7 | – | –

Structure (SMILES) | inhibition [1] [%] | inhibition [2] [%] | inhibition [3] [%] | inhibition [4] [%] | inhibition [5] [%]
COc1ccc(Cl)cc1C(=O)NCCc1ccc(OC)c(S(=O)(=O)/N=C(/N)S)c1 | 1.6 | 11.2 | 64.7 | – | –
CNC(=O)NS(=O)(=O)c1ccc(CCNC(=O)c2cc(Cl)ccc2OC)cc1 | -0.7 | 62.8 | 86.3 | – | –
CN/C(S)=N/S(=O)(=O)c1cc(CCNC(=O)c2cc(Cl)ccc2OC)ccc1OC(F)(F)F | 0.8 | 6 | 64.9 | – | –
CCc1ccc(CCNC(=O)c2cc(Cl)ccc2OC)cc1S(=O)(=O)/N=C(\S)NC | 1.3 | 20.5 | 92.9 | – | –
CNC(=O)NS(=O)(=O)c1cc(CCNC(=O)c2cc(Cl)ccc2OC)ccc1OC | -2.8 | -1.3 | 43.9 | – | –
CN/C(S)=N/S(=O)(=O)c1cc(CCNC(=O)c2cc(Cl)ccc2OC)c(OC)c(C)c1OC | -2 | 6.7 | 47.8 | – | –
CCCOc1ccc(CCNC(=O)c2cc(Cl)ccc2OC)cc1S(=O)(=O)/N=C(\S)NC | 4.2 | 63.6 | 103 | – | –
COc1ccc(Cl)cc1C(=O)NCCc1ccc(OC)c(S(=O)(=O)NC(=O)NC2CCCCC2)c1 | 65.5 | 92.8 | 81.7 | – | –
CNC(=S)NS(=O)(=O)c1cc(CCNC(=O)c2cc(Cl)ccc2OC)ccc1OC | 5 | 24.3 | 83.8 | – | –
C#Cc1ccc(CCNC(=O)c2cc(Cl)ccc2OC)cc1S(=O)(=O)/N=C(\S)NC | 3.3 | 3.4 | 27.6 | – | –
COc1ccc(Cl)cc1C(=O)NCCc1ccc(OC)c(S(=O)(=O)NC(=O)N(C)C)c1 | -3.6 | -3.2 | 25 | – | –
COc1ccc(Cl)cc1C(=O)NCCc1ccc(S(=O)(=O)NC(=O)NC2CCCCC2)cc1 | – | – | – | 24 | 73.3
CNC(=O)NS(=O)(=O)c1cc2c(cc1OC)OCCC2CNC(=O)c1cc(Cl)ccc1OC (single isomer, unassigned; (-)) | 2.5 | 14.2 | 105 | – | –
CN/C(S)=N/S(=O)(=O)c1cc(CCNC(=O)c2cc(Cl)ccc2OC)ccc1-c1ccco1 | -2.6 | 16 | 82.7 | – | –
CN/C(S)=N/S(=O)(=O)c1cc(CCNC(=O)c2cc(Cl)ccc2OC)ccc1F | -3.9 | -1.3 | 18.1 | – | –
CN/C(S)=N/S(=O)(=O)c1cc(CCNC(=O)c2cc(Cl)ccc2OC)ccc1-c1cccnc1 | 4.4 | 10.2 | 62.3 | – | –
CN/C(S)=N/S(=O)(=O)c1cc(CCNC(=O)c2cc(Cl)ccc2OC)ccc1OC(C)C | -4.7 | 27.4 | 81.1 | – | –
CN/C(S)=N/S(=O)(=O)c1cc(CCNC(=O)c2cc(Cl)ccc2OC)ccc1Br | 3.3 | 2.2 | 67.7 | – | –
CN/C(S)=N/S(=O)(=O)c1cc(CCNC(=O)c2cc(Cl)ccc2OC)ccc1OCCOC | 12.5 | 26.2 | 49.5 | – | –
CN/C(S)=N/S(=O)(=O)c1cc(CCNC(=O)c2cc(Cl)ccc2OC)c(OC)cc1OC | -1 | 0.7 | 30.5 | – | –
CNC(=O)NS(=O)(=O)c1cc2c(cc1OC)OCCC2CNC(=O)c1cc(Cl)ccc1OC (single isomer, unassigned; (+)) | 2 | 1 | 0.3 | – | –
